Source: ChEMBL document CHEMBL2375320, “Synthesis and antimicrobial activity of polyhalo isophthalonitrile derivatives” (2013)
≈ marks a conversion by molar mass, not a printed value. Calls of active or inactive are those of the source. The calls are words filed in the database; no cut-off is given here.

Legend:
Assay type in all cases: functional
Bacillus cereus [1] = assay: Antibacterial activity against Bacillus cereus ATCC 14579 assessed as growth inhibition after 24 hrs by microbroth dilution method; settings: ATCC 14579, 24 h
Outline: (§1)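 Tube dilution: each compound or positive control (norfloxacin, fluconazole) prepared in DMSO at 11 concentrations from 0.98 to 1000 µg/mL. Inoculum and sterile water added to tubes each holding 1 mL of compound solution. Tubes incubated 24 h and inspected for turbidity. MIC is the lowest concentration with no visible growth. Run in triplicate.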

Candida albicans [2] = assay: Antifungal activity against Candida albicans ATCC 10231 assessed as growth inhibition after 24 hrs by microbroth dilution method; settings: ATCC 10231, 24 h; outline: as §1
Staphylococcus aureus [3] = assay: Antibacterial activity against Staphylococcus aureus ATCC 6538 assessed as growth inhibition at 1000 ug/mL after 24 hrs by disk diffusion method; settings: for zone of inhibition at 1000 µg/mL: ATCC 6538, 24 h, read-out: IZ
Pseudomonas aeruginosa = assay: Antibacterial activity against Pseudomonas aeruginosa ATCC 15442 assessed as growth inhibition at 1000 ug/mL after 24 hrs by disk diffusion method; settings: for zone of inhibition at 1000 µg/mL: ATCC 15442, 24 h, read-out: IZ
Staphylococcus aureus [4] = assay: Antibacterial activity against Staphylococcus aureus ATCC 6538 assessed as growth inhibition after 24 hrs by microbroth dilution method; settings: ATCC 6538, 24 h; outline: as §1
Candida albicans [5] = assay: Antifungal activity against Candida albicans ATCC 10231 assessed as growth inhibition at 1000 ug/mL after 72 hrs by disk diffusion method; settings: for zone of inhibition at 1000 µg/mL: ATCC 10231, 72 h, read-out: IZ
Outline: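 Candida grown and kept on Sabouraud glucose agar plates. Compounds screened at a fixed 1000 µg/mL, with fluconazole as positive control. Plates incubated at 26 °C for 72 h, then zones of inhibition measured in mm.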

Bacillus cereus [6] = assay: Antibacterial activity against Bacillus cereus ATCC 14579 assessed as growth inhibition at 1000 ug/mL after 24 hrs by disk diffusion method; settings: for zone of inhibition at 1000 µg/mL: ATCC 14579, 24 h, read-out: IZ
Escherichia coli = assay: Antibacterial activity against Escherichia coli ATCC 8099 assessed as growth inhibition at 1000 ug/mL after 24 hrs by disk diffusion method

| SMILES | MIC (Bacillus cereus [1]) [µg/mL] | MIC (Candida albicans [2]) [µg/mL] | zone of inhibition at 1000 µg/mL (Staphylococcus aureus [3]) [mm] | zone of inhibition at 1000 µg/mL (Pseudomonas aeruginosa) [mm] | MIC (Staphylococcus aureus [4]) [µg/mL] | zone of inhibition at 1000 µg/mL (Candida albicans [5]) [mm] | zone of inhibition at 1000 µg/mL (Bacillus cereus [6]) [mm] | inhibition zone (IZ) (Escherichia coli) | inhibition zone (IZ) (Pseudomonas aeruginosa) | inhibition zone (IZ) (Staphylococcus aureus [3]) | inhibition zone (IZ) (Bacillus cereus [6]) | zone of inhibition at 1000 µg/mL (Escherichia coli; ATCC 8099, 24 h, read-out: IZ) [mm] | inhibition zone (IZ) (Candida albicans [5]) |
| --- | --- | --- | --- | --- | --- | --- | --- | --- | --- | --- | --- | --- | --- |
| N#Cc1c(F)c(F)c(Nc2ccc(Cl)cc2)c(C#N)c1F | 31.3 (≈ 102 µM) | 2.3 (≈ 7.48 µM) | 19.8 | 7.8 | 1.5 (≈ 4.88 µM) | 13.3 | 16.7 | inactive |  |  |  |  |  |
| CCCSc1c(F)c(N)c(C#N)c(SCCC)c1C#N |  |  | 7.9 |  |  |  | 7.4 | inactive | inactive |  |  |  |  |
| N#Cc1c(N)c(Sc2ccccc2)c(Sc2ccccc2)c(C#N)c1Sc1ccccc1 |  |  |  |  |  |  |  | inactive | inactive | inactive | inactive |  |  |
| N#Cc1c(F)c(Cl)c(NCc2ccccc2)c(C#N)c1F | 0.4 (≈ 1.32 µM) | 0.5 (≈ 1.65 µM) | 23.1 |  | 0.5 (≈ 1.65 µM) | 13.9 | 22.6 | inactive | inactive |  |  |  |  |
| N#Cc1c(F)c(F)c(NCc2ccccc2)c(C#N)c1F | 3.9 (≈ 13.6 µM) | 10.4 (≈ 36.2 µM) | 19.3 |  | 1.3 (≈ 4.53 µM) | 11.6 | 18.1 | inactive | inactive |  |  |  |  |
| N#Cc1c(Cl)c(Cl)c(Sc2ccccc2)c(C#N)c1Cl | > 1000 | > 500 | 7.3 |  | 250 (≈ 736 µM) | 6.8 | 7 | inactive | inactive |  |  |  |  |
| OC(Cn1cncn1)(Cn1cncn1)c1ccc(F)cc1F [FLUCONAZOLE] |  | 1 (≈ 3.27 µM) |  |  |  | 22.5 |  |  |  |  |  |  |  |
| CCn1cc(C(=O)O)c(=O)c2cc(F)c(N3CCNCC3)cc21 [NORFLOXACIN] | 0.5 (≈ 1.57 µM) |  | 19.9 | 18 | 0.5 (≈ 1.57 µM) |  | 15.2 |  |  |  |  | 31 |  |
| COc1ccc(Nc2c(Cl)c(Cl)c(C#N)c(Cl)c2C#N)cc1 |  |  |  |  |  |  |  | inactive | inactive | inactive | inactive |  | inactive |
| N#Cc1c(Cl)c(Cl)c(Cl)c(C#N)c1Cl [CHLOROTHALONIL] | 0.7 (≈ 2.63 µM) | 0.5 (≈ 1.88 µM) | 20.1 |  | 0.5 (≈ 1.88 µM) | 9.9 | 20.2 | inactive | inactive |  |  |  |  |
| N#Cc1c(F)c(F)c(Nc2ccccc2)c(C#N)c1F | 6.8 (≈ 24.9 µM) | 3.9 (≈ 14.3 µM) | 23 | 8 | 3.3 (≈ 12.1 µM) | 17.3 | 17.8 | inactive |  |  |  |  |  |
| CCCSc1c(Cl)c(SCCC)c(C#N)c(F)c1C#N | > 1000 | > 500 | 8.8 |  | 11.7 (≈ 35.6 µM) |  | 7.5 | inactive | inactive |  |  |  | inactive |
| CN(C)CCCNc1c(Cl)c(N)c(C#N)c(F)c1C#N |  |  | 14.2 |  |  |  | 15 | inactive | inactive |  |  |  |  |
| CCCSc1c(Cl)c(N)c(C#N)c(Cl)c1C#N | > 1000 | > 1000 | 7 |  | 500 (≈ 1750 µM) |  | 7 | inactive | inactive |  |  |  |  |
| N#Cc1c(F)c(Cl)c(F)c(C#N)c1F |  |  |  |  |  |  |  | inactive | inactive | inactive | inactive |  | inactive |
| N#Cc1c(N)c(F)c(F)c(C#N)c1F | 104 (≈ 529 µM) | 62.5 (≈ 317 µM) | 11.8 | 7.8 | 125 (≈ 634 µM) | 7.5 | 8 | inactive |  |  |  |  |  |
